# Tested on: MDA-MB-231
# Assay: Transmission electron microscopy of mitochondrial morphology
# Assay type: cell-based
# Settings: AuTri-9 10 µM, 1 h
# How it was run: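 MDA-MB-231 cells were exposed to the test compound for 1 h. Vehicle wells received 1% DMSO. Reference inducers were run alongside: staurosporine (apoptosis), hydrogen peroxide (necrosis), rapamycin (autophagy) and erastin (ferroptosis). Mitochondria were imaged by TEM. Maximal cristae width was measured in 10 randomly chosen cells on randomly chosen mitochondria, with up to 3 cristae per mitochondrion and 100 cristae per cell, given as mean ± s.e.m.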
row,Compound,morphological changes in mitochondria (TEM)
1,"OO [H2O2, hydrogen peroxide]",mitochondrial structure remains intact
2,CCOc1ccccc1-n1c(C(C)N2CCN(C(=O)COc3ccc(Cl)cc3)CC2)nc2ccccc2c1=O (centres unmarked) [erastin],mitochondrial shrinkage
3,CO[C@H]1C[C@@H]2CC[C@@H](C)[C@@](O)(O2)C(=O)C(=O)N2CCCC[C@H]2C(=O)O[C@H]([C@H](C)C[C@@H]2CC[C@@H](O)[C@H](OC)C2)CC(=O)[C@H](C)/C=C(\C)[C@@H](O)[C@@H](OC)C(=O)[C@H](C)C[C@H](C)/C=C/C=C/C=C/1C [rapamycin],no distinct morphological changes to mitochondria
4,CN[C@@H]1C[C@H]2O[C@@](C)([C@@H]1OC)n1c3ccccc3c3c4c(c5c6ccccc6n2c5c31)C(=O)NC4 [staurosporine],no distinct morphological changes to mitochondria

# Tested on: MDA-MB-231
# Assay: Cell viability
# Assay type: cell-based
# Settings: Homo sapiens, MDA-MB-231, 72 h, read-out: IC50 value
# How it was run: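 Test compounds were added from stock solutions so that the final DMSO was <1%, and MDA-MB-231 cells were incubated with them for 72 h. Viability was read after exposure and IC50 derived. Data are mean ± s.e.m., n = 3.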
row,Compound,IC50 [µM]
1,"c1cnc2c(c1)ccc1cccnc12 [1,10-phenantrholine]",7.21 ± 1.68
2,"Cc1ccnc2c1ccc1c(C)ccnc12 [4,7-dimethylphenanthroline]",14.1 ± 2.58

# Same assay, conditions: read-out: IC50 value; MDA-MB-231, MTT assay, 72 h, mean ± s.e.m., n = 3
row,Compound,IC50 [µM]
1,[Au+].[F][Sb-]([F])([F])([F])([F])[F].c1ccc(-c2ccccn2)nc1.c1ccc(P(c2ccccc2)c2ccccc2)cc1 [AuTri-3],6.56 ± 0.354
2,[Au+].[F][Sb-]([F])([F])([F])([F])[F].c1ccc([As](c2ccccc2)c2ccccc2)cc1.c1cnc2c(c1)ccc1cccnc12 [AuTri-4],3.98 ± 0.359
3,[F][Sb-]([F])([F])([F])([F])[F].[Na+] [NaSbF6],> 50
4,CC(=O)OC[C@H]1O[C@@H]([S-])[C@H](OC(C)=O)[C@@H](OC(C)=O)[C@@H]1OC(C)=O.CCP(CC)CC.[Au+] [auranofin],1.31 ± 0.15
5,c1ccc(-c2ccnc3c2ccc2c(-c4ccccc4)ccnc23)cc1 [bathophenanthroline],7.48 ± 1.64
6,c1ccc(-c2ccccn2)nc1 [bipyridine],17.5 ± 0.354
7,N.N.[Cl][Pt][Cl] [cisplatin],34.6 ± 0.783

# Tested on: not given
# Assay: not given
# Settings: based on gold; cited from earlier work
row,Compound,MTD (maximum tolerated dose) [mg/kg]
1,CC(=O)OC[C@H]1O[C@@H]([S-])[C@H](OC(C)=O)[C@@H](OC(C)=O)[C@@H]1OC(C)=O.CCP(CC)CC.[Au+] [auranofin],12

# From publication PMC8395693 (JACS Au, 2021)
